Laboratory results as given in ChEMBL document CHEMBL4257477, “5,6-Benzoflavones as cholesterol esterase inhibitors: synthesis, biological evaluation and docking studies” (Medchemcomm, 2018).
Activity calls are given as the source filed them. The rule behind the calls is not given here.

What was measured:
[1] = species on record: Sus scrofa; assay: Inhibition of porcine CEase at 50 nM using para-nitrophenyl butyrate as substrate preincubated with substrate for 5 mins followed by enzyme addition by spectrophotometric method relative to control
[2] = Inhibition of porcine CEase using para-nitrophenyl butyrate as substrate preincubated with substrate for 5 mins followed by enzyme addition by spectrophotometric method; set-up: species or system Sus scrofa
Procedure, shortened: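 Porcine cholesterol esterase (10 ng mL–1 final) was assayed in pH 7.0 phosphate/NaCl buffer with 6 mM taurocholate, 3% acetonitrile, and 20 μM p-nitrophenyl butyrate at 25 °C. Test compounds in DMSO were preincubated 5 min, then the enzyme was added and A405 was monitored. IC50 came from four concentrations (1, 5, 10, 25 nM), with means of triplicates.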

[3] = species on record: Sus scrofa; assay: Mixed-type inhibition of porcine CEase at 1 to 50 nM using para-nitrophenyl butyrate as substrate preincubated with substrate for 5 mins followed by enzyme addition by Lineweaver-Burk plot analysis

SMILES | inhibition [1] [%] | IC50 [2] [nM] | inhibition [3]
O=c1cc(-c2ccc(Br)cc2)oc2ccc3ccccc3c12 | > 60 | 8.15 | –
O=c1cc(-c2cccc(Cl)c2)oc2ccc3ccccc3c12 | > 60 | 0.83 | –
CCOP(=O)(OCC)Oc1cc(O)c2c(=O)cc(-c3ccccc3)oc2c1 | – | 0.72 | –
O=c1cc(-c2cc(F)cc(F)c2)oc2ccc3ccccc3c12 | > 60 | 0.99 | –
O=c1cc(-c2cccc([N+](=O)[O-])c2)oc2ccc3ccccc3c12 | > 60 | 16.4 | –
O=c1cc(-c2ccc(C(F)(F)F)cc2F)oc2ccc3ccccc3c12 | > 60 | 23.1 | –
O=c1cc(-c2ccccc2)oc2ccc3ccccc3c12 [BETA-NAPHTHOFLAVONE] | – | 51.1 | –
O=c1cc(-c2ccccc2C(F)(F)F)oc2ccc3ccccc3c12 | > 60 | 31.4 | –
O=c1cc(-c2cc(F)ccc2C(F)(F)F)oc2ccc3ccccc3c12 | > 60 | 27.8 | –
O=c1cc(-c2cccc(CCl)c2)oc2ccc3ccccc3c12 | > 60 | 20.1 | –
O=c1cc(-c2ccccc2I)oc2ccc3ccccc3c12 | > 60 | 9.55 | –
O=c1cc(-c2cccc(F)c2)oc2ccc3ccccc3c12 | > 60 | 3.9 | –
O=c1cc(-c2cc(F)ccc2F)oc2ccc3ccccc3c12 | > 60 | 1.08 | –
O=c1cc(-c2ccc(I)cc2)oc2ccc3ccccc3c12 | > 60 | 13.1 | –
O=c1cc(-c2cccc(Cl)c2Cl)oc2ccc3ccccc3c12 | > 60 | 0.73 | Active
O=c1cc(-c2ccc(CCl)cc2)oc2ccc3ccccc3c12 | > 60 | 22.2 | –
O=c1cc(-c2ccc(F)cc2F)oc2ccc3ccccc3c12 | > 60 | 1.46 | –
O=c1cc(-c2cc([N+](=O)[O-])cc([N+](=O)[O-])c2)oc2ccc3ccccc3c12 | > 60 | 9.8 | –
O=c1cc(-c2ccccc2F)oc2ccc3ccccc3c12 | > 60 | 2.59 | –
O=c1cc(-c2c(F)cccc2F)oc2ccc3ccccc3c12 | > 60 | 1.19 | –
O=c1cc(-c2ccccc2Br)oc2ccc3ccccc3c12 | > 60 | 4.69 | –
O=c1cc(-c2ccc(F)c(F)c2)oc2ccc3ccccc3c12 | > 60 | 1.15 | –
O=c1cc(-c2cccc(Br)c2)oc2ccc3ccccc3c12 | > 60 | 6.01 | –
O=c1cc(-c2c(F)cccc2C(F)(F)F)oc2ccc3ccccc3c12 | > 60 | 29.2 | –
O=c1cc(-c2ccc([N+](=O)[O-])cc2)oc2ccc3ccccc3c12 | > 60 | 18 | –
O=c1cc(-c2cc(F)cc(C(F)(F)F)c2)oc2ccc3ccccc3c12 | > 60 | 29.1 | –
O=c1cc(-c2ccc(F)cc2)oc2ccc3ccccc3c12 | > 60 | 4.5 | –
